pEC50, pIC50, pKd: −log10 of the molar value. Blank lines part the entries; values can stand above or below the compound they belong to.
Columns and labels:
[1] = Inhibition of HCV NS5b RNA polymerase assessed as [3H]UTP incorporation into RNA; set-up: species or system Hepacivirus hominis
How it was run: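 NS5B570n-BK (200 nM) with poly-A:oligo U₁₆ template:primer (8.4 µg/mL), 2.1 µCi tritiated UTP, 1 µM ATP, CTP, GTP in 40 mM Tris-HCl pH 8.0, NaCl, 4 mM DTT, 4 mM MgCl₂; compound serially diluted in DMSO. 2 h at 30 °C, TCA stop, filtration, scintillation counting. IC50 from duplicate means.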

Hepatitis C virus = experiment: Antiviral activity against Hepatitis C virus by replicon assay; assay type: functional, organism-based, Hepacivirus hominis
[2] = Binding affinity to HCV NS5b RNA polymerase by SPR assay; set-up: species or system Hepacivirus hominis

- pEC50 (Hepatitis C virus): 5.10
- pIC50 [1]: 6.23
- pKd [2]: 5.98
SMILES: C[C@@H]1C[C@H](C)CN(C(=O)c2cc(Br)ccc2NC(=O)CCC(=O)c2cccnc2)C1

- pEC50 (Hepatitis C virus): 5.21
- pIC50 [1]: 6.40
- pKd [2]: 6.52
SMILES: C[C@@H]1C[C@H](C)CN(C(=O)c2cc(Br)ccc2NC(=O)CCC(=O)N(C)C)C1

- pEC50 (Hepatitis C virus): 5.13
- pIC50 [1]: 6.60
SMILES: C[C@@H]1C[C@H](C)CN(C(=O)c2cc(Br)ccc2NC(=O)CCC(=O)N2CCOCC2)C1

- pEC50 (Hepatitis C virus): 5.26
- pIC50 [1]: 6.89
- pKd [2]: 6.27
SMILES: C[C@@H]1C[C@H](C)CN(C(=O)c2cc(Br)ccc2NC(=O)CNC(=O)c2ccccc2)C1

- pEC50 (Hepatitis C virus): 5.37
- pIC50 [1]: 6.36
- pKd [2]: 6.01
SMILES: C[C@@H]1C[C@H](C)CN(C(=O)c2cc(Br)ccc2NC(=O)CCC(=O)c2cccs2)C1

- pIC50 [1]: < 3.30
SMILES: Nc1ccc(Br)cc1C(=O)N1CCOCC1

- pIC50 [1]: 5.37
- pKd [2]: 5.03
SMILES: C[C@@H]1C[C@H](C)CN(C(=O)c2cc(Br)ccc2NC(=O)CCC(N)=O)C1

- pIC50 [1]: < 3.30
SMILES: Nc1ccc(Br)cc1C(=O)N1CCCC1

- pEC50 (Hepatitis C virus): 5.34
- pIC50 [1]: 6.77
- pKd [2]: 6.43
SMILES: Cc1cc(CNC(=O)Nc2ccc(Br)cc2C(=O)N2C[C@H](C)C[C@H](C)C2)nn1C

- pEC50 (Hepatitis C virus): 5.24
- pIC50 [1]: 6.37
- pKd [2]: 6.24
SMILES: C[C@@H]1C[C@H](C)CN(C(=O)c2cc(Br)ccc2NC(=O)CNC(=O)c2cccnc2)C1

- pEC50 (Hepatitis C virus): 5.43
- pIC50 [1]: 5.99
- pKd [2]: 6.82
SMILES: C[C@@H]1C[C@H](C)CN(C(=O)c2cc(Br)ccc2NC(=O)[C@@H]2C[C@@H](O)CN2C(=O)c2ccco2)C1

- pIC50 [1]: 6.27
- pKd [2]: 5.73
SMILES: C[C@@H]1C[C@H](C)CN(C(=O)c2cc(Br)ccc2NC(=O)CCC(=O)c2ccccn2)C1

Continued, compound first:

SMILES: C[C@@H]1C[C@H](C)CN(C(=O)c2cc(Br)ccc2NC(=O)CC(=O)N(C)C)C1
- pIC50 [1]: 4.96

SMILES: Nc1ccc(Br)cc1C(=O)Nc1ccccc1Cl
- pIC50 [1]: 3.75

SMILES: C[C@@H]1CN(C(=O)c2cc(Br)ccc2N)C[C@H](C)O1
- pIC50 [1]: 3.72
- pKd [2]: 4.44

SMILES: Nc1ccc(Br)cc1C(=O)N1CCCCC1
- pIC50 [1]: < 3.30

SMILES: CC1CCCN(C(=O)c2cc(Br)ccc2N)C1 (stereo not given)
- pIC50 [1]: 3.77
- pKd [2]: 3.72

SMILES: Nc1ccc(Br)cc1C(=O)N1CCc2ccccc2C1
- pIC50 [1]: 3.88
- pKd [2]: 3.68

SMILES: C[C@@H]1C[C@H](C)CN(C(=O)c2cc(Br)ccc2NC(=O)CCC(=O)O)C1
- pEC50 (Hepatitis C virus): 4.64
- pIC50 [1]: 6.00

SMILES: C[C@@H]1C[C@H](C)CN(C(=O)c2cc(Br)ccc2NC(=O)NCC(=O)N(C)C)C1
- pEC50 (Hepatitis C virus): 5.25
- pIC50 [1]: 6.22
- pKd [2]: 6.34

SMILES: Cc1cnc(CNC(=O)Nc2ccc(Br)cc2C(=O)N2C[C@H](C)C[C@H](C)C2)cn1
- pEC50 (Hepatitis C virus): 5.16
- pIC50 [1]: 6.44
- pKd [2]: 6.46

SMILES: C[C@@H]1C[C@H](C)CN(C(=O)c2cc(Br)ccc2NC(=O)NCc2ccc(N(C)C)cc2)C1
- pEC50 (Hepatitis C virus): 5.31
- pIC50 [1]: 6.00
- pKd [2]: 6.10

SMILES: O=C(O)CCC(=O)Nc1ccc(Br)cc1C(=O)NCC1CCCCC1
- pIC50 [1]: < 3.30

SMILES: C[C@@H]1C[C@H](C)CN(C(=O)c2cc(Br)ccc2NC(=O)CCCC(=O)O)C1
- pIC50 [1]: 5.05

SMILES: C[C@@H]1C[C@H](C)CN(C(=O)c2cc(Br)ccc2NC(=O)[C@@H]2CCCN2C(=O)c2cccnc2)C1
- pEC50 (Hepatitis C virus): 4.89
- pIC50 [1]: 6.46
- pKd [2]: 5.89

SMILES: CC(=O)Nc1ccc(Br)cc1C(=O)N1C[C@H](C)C[C@H](C)C1
- pIC50 [1]: 4.96
- pKd [2]: 5.77

SMILES: C[C@@H]1C[C@H](C)CN(C(=O)c2cc(Br)ccc2N)C1
- pIC50 [1]: 4.77

SMILES: COC(=O)CCC(=O)Nc1ccc(Br)cc1C(=O)N1C[C@H](C)C[C@H](C)C1
- pIC50 [1]: 5.68

SMILES: Nc1ccc(Br)cc1C(=O)NCc1ccccc1
- pIC50 [1]: < 3.30

SMILES: CC(C)NC(=O)c1cc(Br)ccc1NC(=O)CCC(=O)O
- pIC50 [1]: < 3.30

SMILES: C[C@@H]1C[C@H](C)CN(C(=O)c2cc(Br)ccc2NS(C)(=O)=O)C1
- pIC50 [1]: 5.12

SMILES: C[C@@H]1C[C@H](C)CN(C(=O)c2cc(Br)ccc2NC(=O)CNC(=O)c2ccco2)C1
- pEC50 (Hepatitis C virus): 5.06
- pIC50 [1]: 6.60
- pKd [2]: 5.99

SMILES: O=C(O)CCC(=O)Nc1ccc(Br)cc1C(=O)N1CCSCC1
- pIC50 [1]: 3.27

Source: ChEMBL document CHEMBL1145604, “Fragment-based discovery of hepatitis C virus NS5b RNA polymerase inhibitors” (Bioorg Med Chem Lett, 2008)
